From ChEMBL document CHEMBL1155075, “Inhibition of the signal transducer and activator of transcription-3 (STAT3) signaling pathway by 4-oxo-1-phenyl-1,4-dihydroquinoline-3-carboxylic acid esters” (J Med Chem, 2008)
Each block holds one compound with its values, some of them ahead of it. The source made the active and inactive calls. The rule behind the calls is not given here.

How the values were obtained:
[1] = target: Signal transducer and activator of transcription 3 (Homo sapiens) (UniProt P40763); test: Inhibition of STAT3 Y705 phosphorylation in human HeLa cells by Western blot analysis; format: cell-based
Sequence of Signal transducer and activator of transcription 3 (Homo sapiens) (P40763 whole entry): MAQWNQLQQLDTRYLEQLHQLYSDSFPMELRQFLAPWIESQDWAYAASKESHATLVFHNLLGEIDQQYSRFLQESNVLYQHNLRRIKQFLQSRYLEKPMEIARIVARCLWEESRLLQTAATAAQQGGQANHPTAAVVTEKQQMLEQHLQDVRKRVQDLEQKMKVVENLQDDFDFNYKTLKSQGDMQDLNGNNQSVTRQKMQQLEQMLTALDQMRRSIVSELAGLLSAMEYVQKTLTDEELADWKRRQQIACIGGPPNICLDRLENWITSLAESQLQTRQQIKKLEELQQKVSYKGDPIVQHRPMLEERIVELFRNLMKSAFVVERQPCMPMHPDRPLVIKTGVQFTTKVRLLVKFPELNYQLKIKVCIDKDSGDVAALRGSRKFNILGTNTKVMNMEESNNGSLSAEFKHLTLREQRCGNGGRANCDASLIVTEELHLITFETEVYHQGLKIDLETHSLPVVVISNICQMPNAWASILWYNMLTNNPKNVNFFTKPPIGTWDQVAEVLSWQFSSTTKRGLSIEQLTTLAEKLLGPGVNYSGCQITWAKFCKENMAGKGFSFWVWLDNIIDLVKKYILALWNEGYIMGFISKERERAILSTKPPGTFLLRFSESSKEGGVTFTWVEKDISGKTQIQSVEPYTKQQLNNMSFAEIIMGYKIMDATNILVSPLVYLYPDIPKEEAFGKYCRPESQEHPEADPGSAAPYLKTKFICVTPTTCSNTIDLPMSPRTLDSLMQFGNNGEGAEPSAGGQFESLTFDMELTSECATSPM

[2] = target: Signal transducer and activator of transcription 3 (Homo sapiens) (UniProt P40763); test: Inhibition of IFN-alpha-induced STAT3 Y705 phosphorylation in serum starved human HeLa cells by Western blot analysis; format: cell-based
Outline: (§1)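 HeLa or DU145 cells in DMEM + 10% heat-inactivated FBS, ~80% confluent, were serum-starved overnight and treated with compound for 1 h. IFN-alpha 20000 units/mL was then added for 20 min. Cells were collected in 1.1X LDS sample buffer, sonicated, and analysed by Western blot for phospho-STAT3 Y705 with fluorescent secondary detection.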

[3] = target: Signal transducer and activator of transcription 3 (Homo sapiens) (UniProt P40763); test: Inhibition of STAT3 Y705 phosphorylation in human DU145 cells by Western blot analysis; format: cell-based; settings: DU-145
[4] = target: Signal transducer and activator of transcription 3 (Homo sapiens) (UniProt P40763); test: Inhibition of IFN-alpha-induced STAT3 Y705 phosphorylation in serum starved human DU145 cells by Western blot analysis; format: cell-based; settings: DU-145; outline: as §1
U-266 [5] = test: Induction of apoptosis in human U266 cells assessed as caspase activation after 4 days by Apo-ONE Homogeneous caspase 3/7 assay; format: functional, cell-based
Outline: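 Homogeneous caspase 3/7 (Apo-ONE) luminescent/fluorescent signal used as apoptosis read-out in cells under compound treatment. U266 cultured in RPMI1640 with 10% heat-inactivated FBS and Pen-Strep.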

[6] = target: RAC-alpha serine/threonine-protein kinase (Homo sapiens) (UniProt P31749); test: Inhibition of AKT-mTOR pathway in human U266 cells assessed as p70S6 kinase T389 phosphorylation by Western blot; format: cell-based; settings: U-266
Sequence of RAC-alpha serine/threonine-protein kinase (Homo sapiens) (P31749 whole entry): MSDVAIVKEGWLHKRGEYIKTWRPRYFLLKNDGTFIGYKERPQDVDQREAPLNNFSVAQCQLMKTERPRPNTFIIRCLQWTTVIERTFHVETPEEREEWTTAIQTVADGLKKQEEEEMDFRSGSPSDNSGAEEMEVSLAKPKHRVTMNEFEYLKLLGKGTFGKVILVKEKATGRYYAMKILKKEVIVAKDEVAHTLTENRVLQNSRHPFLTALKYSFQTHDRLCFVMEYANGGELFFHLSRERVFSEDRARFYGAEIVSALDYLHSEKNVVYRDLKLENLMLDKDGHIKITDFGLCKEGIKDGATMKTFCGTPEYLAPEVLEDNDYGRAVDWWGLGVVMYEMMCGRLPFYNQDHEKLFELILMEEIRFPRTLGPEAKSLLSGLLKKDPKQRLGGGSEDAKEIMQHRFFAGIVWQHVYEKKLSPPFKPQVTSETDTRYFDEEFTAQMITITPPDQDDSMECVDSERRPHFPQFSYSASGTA
Outline: (§2)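 Steady-state phosphorylation: exponentially growing U266 cells (1 × 10⁶ cells at 2 × 10⁵ cells/mL, RPMI1640 + 10% FBS) were treated with compound for 1 h. Cells were lysed in PhosphoSafe reagent with protease inhibitors. Western blot used primary antibodies (1:1000, 2 h) and fluorescent secondaries (1 h) at room temperature. A representative blot from several repeats is shown.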

[7] = target: RAC-alpha serine/threonine-protein kinase (Homo sapiens) (UniProt P31749); test: Inhibition of AKT-mTOR pathway in human U266 cells assessed as S6-S240/244 phosphorylation by Western blot; format: cell-based; settings: U-266; outline: as §2
[8] = Inhibition of MAPK pathway in human U266 cells assessed as p44/42 MAPK T202/204 phosphorylation by Western blot; format: cell-based; settings: U-266; outline: as §2
[9] = target: Signal transducer and activator of transcription 3 (Homo sapiens) (UniProt P40763); test: Inhibition of STAT3 S727 phosphorylation in human U266 cells; format: cell-based; settings: U-266; outline: as §2
[10] = target: Signal transducer and activator of transcription 3 (Homo sapiens) (UniProt P40763); test: Inhibition of IL6-induced STAT3 Y705 phosphorylation in serum starved human U266 cells by Western blot analysis; format: cell-based; settings: U-266
[11] = target: Signal transducer and activator of transcription 3 (Homo sapiens) (UniProt P40763); test: Inhibition of IFN-alpha-induced STAT3 Y705 phosphorylation in serum starved human U266 cells by Western blot analysis; format: cell-based; settings: U-266
Outline: (§3)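 U266 cells in RPMI1640 + 10% heat-inactivated FBS were serum-starved 2 h, treated with compound 1 h, then stimulated with human IFN-alpha 20000 units/mL for 20 min. Cells were lysed in PhosphoSafe extraction reagent with protease inhibitors and analysed by Western blot with phospho-specific antibodies. JAK antibodies were used at 1:500 with milk blocking, others at 1:1000. Fluorescent secondaries were used.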

[12] = target: Tyrosine-protein kinase JAK1 (Homo sapiens) (UniProt P23458); test: Inhibition of IFN-alpha-induced JAK1 Y1022/1023 phosphorylation in serum starved human U266 cells by Western blot analysis; format: cell-based; settings: U-266; outline: as §3
Sequence of Tyrosine-protein kinase JAK1 (Homo sapiens) (P23458 whole entry): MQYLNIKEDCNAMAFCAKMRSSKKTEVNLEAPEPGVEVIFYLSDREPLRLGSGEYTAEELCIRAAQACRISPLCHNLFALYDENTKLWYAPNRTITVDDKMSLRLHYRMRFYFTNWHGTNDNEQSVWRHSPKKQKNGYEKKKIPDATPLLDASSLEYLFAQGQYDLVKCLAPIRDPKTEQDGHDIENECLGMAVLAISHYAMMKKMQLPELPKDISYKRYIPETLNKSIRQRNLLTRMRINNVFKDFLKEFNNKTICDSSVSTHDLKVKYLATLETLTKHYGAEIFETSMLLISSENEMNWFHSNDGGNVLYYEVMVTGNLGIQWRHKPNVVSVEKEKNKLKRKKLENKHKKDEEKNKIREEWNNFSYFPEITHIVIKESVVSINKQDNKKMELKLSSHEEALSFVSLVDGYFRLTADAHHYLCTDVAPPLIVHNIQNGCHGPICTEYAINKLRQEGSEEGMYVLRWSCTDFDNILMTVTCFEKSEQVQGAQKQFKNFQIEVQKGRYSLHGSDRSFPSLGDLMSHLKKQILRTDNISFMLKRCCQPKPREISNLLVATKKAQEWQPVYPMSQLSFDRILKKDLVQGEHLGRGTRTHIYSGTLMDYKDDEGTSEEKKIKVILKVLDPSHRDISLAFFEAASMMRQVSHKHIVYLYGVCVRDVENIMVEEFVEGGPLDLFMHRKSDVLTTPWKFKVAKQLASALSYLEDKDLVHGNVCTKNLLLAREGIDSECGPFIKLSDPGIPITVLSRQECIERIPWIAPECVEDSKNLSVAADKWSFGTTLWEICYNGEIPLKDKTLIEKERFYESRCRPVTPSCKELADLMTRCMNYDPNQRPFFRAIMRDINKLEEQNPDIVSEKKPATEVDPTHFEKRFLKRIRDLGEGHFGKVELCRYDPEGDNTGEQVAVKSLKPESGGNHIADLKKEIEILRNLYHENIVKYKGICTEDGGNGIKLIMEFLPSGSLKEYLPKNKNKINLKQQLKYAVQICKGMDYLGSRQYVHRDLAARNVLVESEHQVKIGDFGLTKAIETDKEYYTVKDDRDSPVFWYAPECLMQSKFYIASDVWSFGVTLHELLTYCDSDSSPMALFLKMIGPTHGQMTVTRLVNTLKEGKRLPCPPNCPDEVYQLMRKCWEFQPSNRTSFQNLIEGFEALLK

[13] = target: Tyrosine-protein kinase JAK2 (Homo sapiens) (UniProt O60674); test: Inhibition of IFN-alpha-induced JAK2 Y1007/1008 phosphorylation in serum starved human U266 cells by Western blot analysis; format: cell-based; settings: U-266; outline: as §3
Sequence of Tyrosine-protein kinase JAK2 (Homo sapiens) (O60674 whole entry): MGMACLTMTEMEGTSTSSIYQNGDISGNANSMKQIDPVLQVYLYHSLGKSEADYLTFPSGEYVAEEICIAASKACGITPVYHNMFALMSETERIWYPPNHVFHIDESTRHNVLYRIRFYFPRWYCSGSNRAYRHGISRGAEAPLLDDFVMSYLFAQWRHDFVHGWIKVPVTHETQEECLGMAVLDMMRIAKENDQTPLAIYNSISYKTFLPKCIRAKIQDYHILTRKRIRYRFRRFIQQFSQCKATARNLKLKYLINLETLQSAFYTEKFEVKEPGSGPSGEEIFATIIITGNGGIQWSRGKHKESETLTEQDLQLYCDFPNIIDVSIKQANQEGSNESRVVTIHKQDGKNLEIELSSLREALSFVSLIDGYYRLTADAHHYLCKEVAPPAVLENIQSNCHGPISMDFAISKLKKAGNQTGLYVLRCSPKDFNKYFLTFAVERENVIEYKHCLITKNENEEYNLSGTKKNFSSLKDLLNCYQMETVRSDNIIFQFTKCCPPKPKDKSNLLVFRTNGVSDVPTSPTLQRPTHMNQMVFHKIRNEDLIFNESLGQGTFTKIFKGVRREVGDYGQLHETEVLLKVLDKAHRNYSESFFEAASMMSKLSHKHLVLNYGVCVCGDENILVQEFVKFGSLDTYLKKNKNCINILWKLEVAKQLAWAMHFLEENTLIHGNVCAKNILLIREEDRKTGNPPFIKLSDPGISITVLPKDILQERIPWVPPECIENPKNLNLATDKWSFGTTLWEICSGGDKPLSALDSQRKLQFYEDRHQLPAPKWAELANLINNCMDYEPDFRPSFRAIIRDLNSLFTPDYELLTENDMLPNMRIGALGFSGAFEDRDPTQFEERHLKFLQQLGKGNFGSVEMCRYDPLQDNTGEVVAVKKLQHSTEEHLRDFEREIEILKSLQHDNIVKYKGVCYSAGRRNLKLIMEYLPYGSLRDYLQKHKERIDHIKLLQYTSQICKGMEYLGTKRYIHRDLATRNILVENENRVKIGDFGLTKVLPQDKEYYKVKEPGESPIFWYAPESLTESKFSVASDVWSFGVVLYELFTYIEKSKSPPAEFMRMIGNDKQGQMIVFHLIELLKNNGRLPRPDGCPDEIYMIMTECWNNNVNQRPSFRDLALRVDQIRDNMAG

[14] = target: Non-receptor tyrosine-protein kinase TYK2 (Homo sapiens) (UniProt P29597); test: Inhibition of IFN-alpha-induced Tyk2 Y1054/1055 phosphorylation in serum starved human U266 cells by Western blot analysis; format: cell-based; settings: U-266; outline: as §3
Sequence of Non-receptor tyrosine-protein kinase TYK2 (Homo sapiens) (P29597 whole entry): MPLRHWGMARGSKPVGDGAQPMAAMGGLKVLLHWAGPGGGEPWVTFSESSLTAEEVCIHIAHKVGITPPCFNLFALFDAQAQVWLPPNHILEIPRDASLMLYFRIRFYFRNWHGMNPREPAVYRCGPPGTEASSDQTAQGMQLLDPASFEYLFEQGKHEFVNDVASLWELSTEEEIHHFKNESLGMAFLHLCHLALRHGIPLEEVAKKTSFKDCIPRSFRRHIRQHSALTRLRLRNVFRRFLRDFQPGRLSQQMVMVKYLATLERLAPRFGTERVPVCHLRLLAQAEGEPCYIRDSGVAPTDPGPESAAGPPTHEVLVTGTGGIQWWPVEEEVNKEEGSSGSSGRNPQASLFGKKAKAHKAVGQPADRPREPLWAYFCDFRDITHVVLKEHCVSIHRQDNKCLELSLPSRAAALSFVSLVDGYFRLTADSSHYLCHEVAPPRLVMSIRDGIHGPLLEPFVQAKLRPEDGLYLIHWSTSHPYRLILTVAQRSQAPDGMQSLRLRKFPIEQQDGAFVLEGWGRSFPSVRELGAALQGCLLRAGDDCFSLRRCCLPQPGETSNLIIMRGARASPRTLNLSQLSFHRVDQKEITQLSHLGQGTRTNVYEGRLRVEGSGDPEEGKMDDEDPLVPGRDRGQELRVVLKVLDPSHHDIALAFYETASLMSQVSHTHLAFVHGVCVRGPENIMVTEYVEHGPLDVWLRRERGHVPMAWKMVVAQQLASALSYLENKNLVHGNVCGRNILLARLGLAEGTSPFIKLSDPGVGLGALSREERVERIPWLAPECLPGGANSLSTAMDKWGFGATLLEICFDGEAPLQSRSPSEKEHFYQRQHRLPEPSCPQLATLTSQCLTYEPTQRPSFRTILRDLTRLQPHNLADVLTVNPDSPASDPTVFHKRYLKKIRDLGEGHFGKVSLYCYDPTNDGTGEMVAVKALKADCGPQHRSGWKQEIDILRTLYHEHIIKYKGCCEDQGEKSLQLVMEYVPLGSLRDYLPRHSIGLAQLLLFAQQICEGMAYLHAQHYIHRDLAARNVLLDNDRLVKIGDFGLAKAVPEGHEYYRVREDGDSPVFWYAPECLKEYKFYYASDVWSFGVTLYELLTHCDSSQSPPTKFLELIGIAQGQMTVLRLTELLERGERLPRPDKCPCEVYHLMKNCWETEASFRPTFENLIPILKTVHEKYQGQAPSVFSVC

[15] = target: T1, Signal transducer and activator of transcription 5A (Homo sapiens) (UniProt P42229); test: Inhibition of BCR-ABL-activated STAT5 Y694/699 phosphorylation in human K562 cells; format: cell-based
T1 sequence (whole entry): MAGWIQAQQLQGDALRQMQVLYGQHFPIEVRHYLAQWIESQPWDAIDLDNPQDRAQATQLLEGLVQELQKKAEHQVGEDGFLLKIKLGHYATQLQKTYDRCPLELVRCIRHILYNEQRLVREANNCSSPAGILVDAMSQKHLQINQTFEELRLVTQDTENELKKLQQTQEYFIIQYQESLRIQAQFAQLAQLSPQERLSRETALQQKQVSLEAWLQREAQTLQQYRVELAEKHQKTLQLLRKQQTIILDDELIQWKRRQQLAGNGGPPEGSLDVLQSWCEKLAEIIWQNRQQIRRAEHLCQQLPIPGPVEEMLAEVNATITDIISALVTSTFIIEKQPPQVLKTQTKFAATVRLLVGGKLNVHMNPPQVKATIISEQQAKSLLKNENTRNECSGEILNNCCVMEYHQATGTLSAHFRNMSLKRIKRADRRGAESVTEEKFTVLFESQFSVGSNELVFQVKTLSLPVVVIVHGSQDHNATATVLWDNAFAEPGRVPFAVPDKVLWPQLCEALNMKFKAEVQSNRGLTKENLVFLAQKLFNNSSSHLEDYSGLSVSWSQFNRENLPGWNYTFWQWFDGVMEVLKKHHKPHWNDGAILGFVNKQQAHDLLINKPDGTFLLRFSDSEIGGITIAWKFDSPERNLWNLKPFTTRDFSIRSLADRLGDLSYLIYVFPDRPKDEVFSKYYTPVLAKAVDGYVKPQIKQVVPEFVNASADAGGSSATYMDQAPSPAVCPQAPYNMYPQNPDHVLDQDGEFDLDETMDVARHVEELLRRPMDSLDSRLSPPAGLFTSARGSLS
Outline: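 K562 cells (1 × 10⁶ cells at 1 × 10⁶ cells/mL, RPMI1640 + 10% FBS) were treated with compound for 1 h. Lysates in PhosphoSafe reagent were analysed by Western blot with anti-phospho-STAT5 Tyr694/Tyr699 (1:1000) and fluorescent secondary detection.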

A-431 = test: Inhibition of EGF-stimulated MAPK activation in human A431 cells; format: cell-based
[16] = target: Tyrosine-protein kinase JAK1 (Homo sapiens) (UniProt P23458); test: Inhibition of JAK1 at 1 uM
Outline: (§4)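 In vitro JAK1, JAK2 and JAK3 enzyme kinase assay, each tested at 1 and 10 µM compound.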

[17] = target: Tyrosine-protein kinase JAK2 (Homo sapiens) (UniProt O60674); test: Inhibition of JAK2 at 1 uM; outline: as §4
[18] = target: T2, Tyrosine-protein kinase JAK3 (Homo sapiens) (UniProt P52333); test: Inhibition of JAK3 at 1 uM; outline: as §4
T2 sequence (whole entry): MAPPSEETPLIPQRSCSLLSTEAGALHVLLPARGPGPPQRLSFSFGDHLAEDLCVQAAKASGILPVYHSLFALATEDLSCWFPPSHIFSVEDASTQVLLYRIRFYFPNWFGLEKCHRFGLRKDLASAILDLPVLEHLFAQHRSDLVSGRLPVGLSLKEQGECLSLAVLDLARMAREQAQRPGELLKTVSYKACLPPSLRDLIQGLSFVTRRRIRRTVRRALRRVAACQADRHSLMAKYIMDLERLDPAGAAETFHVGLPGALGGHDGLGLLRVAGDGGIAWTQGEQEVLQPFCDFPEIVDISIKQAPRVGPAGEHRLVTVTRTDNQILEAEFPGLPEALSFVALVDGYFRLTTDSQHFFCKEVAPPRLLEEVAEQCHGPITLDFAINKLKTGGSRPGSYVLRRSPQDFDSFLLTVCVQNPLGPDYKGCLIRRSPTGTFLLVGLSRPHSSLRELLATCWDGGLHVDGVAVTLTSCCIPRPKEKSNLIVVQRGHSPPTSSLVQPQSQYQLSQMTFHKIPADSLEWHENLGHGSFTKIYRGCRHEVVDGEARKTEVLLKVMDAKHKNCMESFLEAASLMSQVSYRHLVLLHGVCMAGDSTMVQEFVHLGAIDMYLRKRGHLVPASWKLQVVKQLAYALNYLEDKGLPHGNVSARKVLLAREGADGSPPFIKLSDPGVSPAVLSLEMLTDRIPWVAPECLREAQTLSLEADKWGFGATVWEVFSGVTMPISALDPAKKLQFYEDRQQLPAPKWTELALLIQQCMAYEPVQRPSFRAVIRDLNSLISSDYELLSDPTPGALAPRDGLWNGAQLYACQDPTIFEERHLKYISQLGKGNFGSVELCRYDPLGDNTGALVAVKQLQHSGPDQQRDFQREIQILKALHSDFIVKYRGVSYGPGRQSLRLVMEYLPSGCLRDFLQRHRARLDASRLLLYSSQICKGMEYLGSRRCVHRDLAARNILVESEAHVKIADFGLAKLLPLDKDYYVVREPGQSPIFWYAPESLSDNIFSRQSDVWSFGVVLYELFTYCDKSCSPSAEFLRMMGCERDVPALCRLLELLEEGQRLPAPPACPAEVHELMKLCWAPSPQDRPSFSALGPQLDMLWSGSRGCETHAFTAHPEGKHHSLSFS

[19] = target: Tyrosine-protein kinase JAK1 (Homo sapiens) (UniProt P23458); test: Inhibition of JAK1 at 10 uM; outline: as §4
[20] = target: Tyrosine-protein kinase JAK2 (Homo sapiens) (UniProt O60674); test: Inhibition of JAK2 at 10 uM; outline: as §4
[21] = target: T2, Tyrosine-protein kinase JAK3 (Homo sapiens); test: Inhibition of JAK3 at 10 uM; outline: as §4
U-266 [22] = test: Inhibition of Bcl2-like 1 transcription in human U266 cells at 0.5 uM after 6 hrs by microarray analysis; format: functional, cell-based
Outline: (§5)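 U266 cells were seeded at 1 × 10⁶ cells/mL and treated 6 h in triplicate. RNA was purified, and 2-5 µg total RNA was converted to biotin-labelled cRNA by oligo-T7 reverse transcription and in vitro transcription with biotin-UTP/CTP. mRNA levels were then measured by microarray.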

U-266 [23] = test: Inhibition of MCL1 transcription in human U266 cells at 0.5 uM after 6 hrs by microarray analysis; format: functional, cell-based; outline: as §5
U-266 [24] = test: Inhibition of cyclin D1 transcription in human U266 cells at 0.5 uM after 6 hrs by microarray analysis; format: functional, cell-based; outline: as §5
U-266 [25] = test: Inhibition of cyclin D1 transcription in human U266 cells at 100 uM after 6 hrs by microarray analysis; format: functional, cell-based; outline: as §5
U-266 [26] = test: Inhibition of Bcl2-like 1 transcription in human U266 cells at 100 uM after 6 hrs by microarray analysis; format: functional, cell-based; outline: as §5
U-266 [27] = test: Inhibition of MCL1 transcription in human U266 cells at 100 uM after 6 hrs by microarray analysis; format: functional, cell-based; outline: as §5
A2780 = test: Induction of apoptosis in human A2780 cells assessed as caspase activation after 4 days by Apo-ONE Homogeneous caspase 3/7 assay; format: functional, cell-based

- Activity [1]: Active
- Activity [2]: Active
- Activity [3]: Active
- Activity [4]: Active
- Activity [6]: inactive
- Activity [7]: inactive
- Activity [9]: inactive
- Activity [10]: Active
- Activity [11]: Active
- Activity [12]: Active
- Activity [13]: Active
- Activity [14]: Active
- Activity [15]: inactive
- Activity [16]: inactive
- Activity [17]: inactive
- Activity [18]: inactive
- Activity [19]: inactive
- Activity [20]: inactive
- Activity [21]: inactive
Structure (SMILES): CCOC(=O)c1cn(-c2c(F)c(F)c(C#N)c(F)c2F)c2c(F)c(F)c(F)cc2c1=O
- Activity (U-266 [5]): Active
- Activity [8]: inactive
- Activity (A-431): inactive
- Activity (U-266 [22]): Active
- Activity (U-266 [23]): Active
- Activity (U-266 [24]): Active

Structure (SMILES): N#C/C(=C\c1ccc(O)c(O)c1)C(=O)NCc1ccccc1
- Activity (U-266 [25]): Active
- Activity (U-266 [26]): Active
- Activity (U-266 [27]): Active

Structure (SMILES): CCOC(=O)c1cn(-c2c(F)c(F)c(F)c(F)c2F)c2c(F)c(F)c(F)c(F)c2c1=O
- Activity (U-266 [5]): Active
- Activity (A2780): inactive
